Assay results from ChEMBL document CHEMBL1156308 (J Med Chem, 2010).

Experiments:
[1] = Plasma protein binding in baboon; assay type: ADME, cell-free; details: papio hamadryas, read-out: PPB (converted)
In short: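 [11C]-labelled drug was incubated 10 min at room temperature in pooled plasma from at least 4 baboons. Total radioactivity was counted, then the sample was ultrafiltered by centrifugation (10 min) and the filtrate counted. Result is expressed as % free fraction in plasma.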

[2] = Biodistribution in baboon whole brain at 170 mg, iv after 90 mins; assay type: ADME, organism-based; details: papio hamadryas, read-out: Drug uptake
In short: (§1)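 Brain PET ran 90 min after i.v. [11C]-labelled drug in anaesthetised baboons. Whole-brain regions of interest gave time-activity curves in %ID/cc. µg/ml values were estimated from baboon weight (17 kg) and the recommended human daily dose per kg, assuming signal comes from intact drug.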

[3] = Biodistribution in baboon kidney medulla at 170 mg, iv after 90 mins; assay type: ADME, organism-based; details: papio hamadryas, read-out: Drug uptake
In short: (§2)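 Micro-dose [11C]-labelled drug given i.v. via a radial arm vein to baboons anaesthetised with ketamine (10 mg/kg i.m.), then maintained on oxygen, nitrous oxide and isoflurane (1–4%). Torso PET regions of interest were drawn by hand to give time-activity curves in %ID/cc. µg/ml values were estimated assuming a 10 mg/kg dose, a 17 kg baboon and signal coming from intact drug.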

[4] = Biodistribution in baboon lung at 170 mg, iv after 90 mins; assay type: ADME, organism-based; details: papio hamadryas, read-out: Drug uptake; in short: as §2
[5] = Biodistribution in baboon kidney cortex at 170 mg, iv after 30 mins; assay type: ADME, organism-based; details: papio hamadryas, read-out: Drug uptake; in short: as §2
[6] = Biodistribution in baboon kidney medulla at 170 mg, iv after 60 mins; assay type: ADME, organism-based; details: papio hamadryas, read-out: Drug uptake; in short: as §2
[7] = Biodistribution in baboon heart at 170 mg, iv after 15 mins; assay type: ADME, organism-based; details: papio hamadryas, read-out: Drug uptake; in short: as §2
[8] = Biodistribution in baboon gallbladder at 170 mg, iv after 15 mins; assay type: ADME, organism-based, Gall bladder; details: papio hamadryas, read-out: Drug uptake; in short: as §2
[9] = Biodistribution in baboon plasma at 170 mg, iv after 90 mins; assay type: ADME, organism-based; details: papio hamadryas, read-out: Drug uptake
In short: (§3)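 Anaesthetised baboons received [11C]-labelled drug i.v. (radial arm vein) by PET protocol. Arterial blood was drawn from a popliteal catheter every 5 s for 2 min, then at 2–90 min. Plasma activity is given as %ID/cc. µg/ml values were estimated from the human daily dose per kg scaled to a 17 kg baboon, assuming signal comes from intact drug.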

[10] = Biodistribution in baboon heart at 170 mg, iv after 90 mins; assay type: ADME, organism-based; details: papio hamadryas, read-out: Drug uptake; in short: as §2
[11] = Biodistribution in baboon lung at 170 mg, iv after 60 mins; assay type: ADME, organism-based; details: papio hamadryas, read-out: Drug uptake; in short: as §2
[12] = Biodistribution in baboon whole brain at 170 mg, iv after 30 mins; assay type: ADME, organism-based; details: papio hamadryas, read-out: Drug uptake; in short: as §1
[13] = Biodistribution in baboon kidney cortex at 170 mg, iv after 60 mins; assay type: ADME, organism-based; details: papio hamadryas, read-out: Drug uptake; in short: as §2
[14] = Biodistribution in baboon kidney cortex at 170 mg, iv after 90 mins; assay type: ADME, organism-based; details: papio hamadryas, read-out: Drug uptake; in short: as §2
[15] = Biodistribution in baboon kidney cortex at 170 mg, iv after 15 mins; assay type: ADME, organism-based; details: papio hamadryas, read-out: Drug uptake; in short: as §2
[16] = Biodistribution in baboon gallbladder at 170 mg, iv after 60 mins; assay type: ADME, organism-based, Gall bladder; details: papio hamadryas, read-out: Drug uptake; in short: as §2
[17] = Biodistribution in baboon kidney medulla at 170 mg, iv after 15 mins; assay type: ADME, organism-based; details: papio hamadryas, read-out: Drug uptake; in short: as §2
[18] = Biodistribution in baboon lung at 170 mg, iv after 15 mins; assay type: ADME, organism-based; details: papio hamadryas, read-out: Drug uptake; in short: as §2
[19] = Biodistribution in baboon kidney medulla at 170 mg, iv after 30 mins; assay type: ADME, organism-based; details: papio hamadryas, read-out: Drug uptake; in short: as §2
[20] = Biodistribution in baboon Liver at 170 mg, iv after 15 mins; assay type: ADME, organism-based; details: papio hamadryas, read-out: Drug uptake; in short: as §2
[21] = Biodistribution in baboon Liver at 170 mg, iv after 30 mins; assay type: ADME, organism-based; details: papio hamadryas, read-out: Drug uptake; in short: as §2
[22] = Biodistribution in baboon Liver at 170 mg, iv after 90 mins; assay type: ADME, organism-based; details: papio hamadryas, read-out: Drug uptake; in short: as §2
[23] = Biodistribution in baboon whole brain at 170 mg, iv after 60 mins; assay type: ADME, organism-based; details: papio hamadryas, read-out: Drug uptake; in short: as §1
[24] = Biodistribution in baboon gallbladder at 170 mg, iv after 90 mins; assay type: ADME, organism-based, Gall bladder; details: papio hamadryas, read-out: Drug uptake; in short: as §2
[25] = Biodistribution in baboon gallbladder at 170 mg, iv after 30 mins; assay type: ADME, organism-based, Gall bladder; details: papio hamadryas, read-out: Drug uptake; in short: as §2
[26] = Biodistribution in baboon plasma at 170 mg, iv after 15 mins; assay type: ADME, organism-based; details: papio hamadryas, read-out: Drug uptake; in short: as §3
[27] = Biodistribution in baboon lung at 170 mg, iv after 30 mins; assay type: ADME, organism-based; details: papio hamadryas, read-out: Drug uptake; in short: as §2
[28] = Biodistribution in baboon plasma at 170 mg, iv after 30 mins; assay type: ADME, organism-based; details: papio hamadryas, read-out: Drug uptake; in short: as §3
[29] = Biodistribution in baboon Liver at 170 mg, iv after 60 mins; assay type: ADME, organism-based; details: papio hamadryas, read-out: Drug uptake; in short: as §2
[30] = Biodistribution in baboon heart at 170 mg, iv after 60 mins; assay type: ADME, organism-based; details: papio hamadryas, read-out: Drug uptake; in short: as §2
[31] = Biodistribution in human lung at 108.7 mg, iv after 3 hrs; assay type: ADME, organism-based; details: read-out: Drug uptake
[32] = Biodistribution in baboon plasma at 170 mg, iv after 60 mins; assay type: ADME, organism-based; details: papio hamadryas, read-out: Drug uptake; in short: as §3
[33] = Biodistribution in baboon heart at 170 mg, iv after 30 mins; assay type: ADME, organism-based; details: papio hamadryas, read-out: Drug uptake; in short: as §2

Compound: CO[C@H]1/C=C/O[C@@]2(C)Oc3c(C)c(O)c4c(O)c(c(/C=N/N5CCN(C)CC5)c(O)c4c3C2=O)NC(=O)/C(C)=C\C=C\[C@H](C)[C@H](O)[C@@H](C)[C@@H](O)[C@@H](C)[C@H](OC(C)=O)[C@@H]1C [RIFAMPIN]
- fraction unbound [1]: 0.727

Compound: CO[C@H]1/C=C/O[C@@]2(C)Oc3c(C)c(O)c4cc(c(/C=N/N5CCN([11CH3])CC5)c(O)c4c3C2=O)NC(=O)/C(C)=C\C=C\C(C)[C@H](O)[C@@H](C)[C@@H](O)[C@@H](C)[C@H](OC(C)=O)[C@@H]1C (stereo partly drawn)
- concentration at 1.5 h [2]: 1.21 µg/mL
- concentration at 1.5 h [3]: 9.44 µg/mL
- concentration at 1.5 h [4]: 6.78 µg/mL
- concentration at 0.5 h [5]: 6.34 µg/mL
- concentration at 1 h [6]: 6.73 µg/mL
- concentration at 0.25 h [7]: 7.28 µg/mL
- concentration at 0.25 h [8]: 121 µg/mL
- concentration at 1.5 h [9]: 1.16 µg/mL
- concentration at 1.5 h [10]: 6.8 µg/mL
- concentration at 1 h [11]: 2.53 µg/mL
- concentration at 0.5 h [12]: 1.09 µg/mL
- concentration at 1 h [13]: 0.43 µg/mL
- concentration at 1.5 h [14]: 8.19 µg/mL
- concentration at 0.25 h [15]: 15.8 µg/mL
- concentration at 1 h [16]: 983 µg/mL
- concentration at 0.25 h [17]: 36.4 µg/mL
- concentration at 0.25 h [18]: 5.03 µg/mL
- concentration at 0.5 h [19]: 11.6 µg/mL
- concentration at 0.25 h [20]: 259 µg/mL
- concentration at 0.5 h [21]: 276 µg/mL
- concentration at 1.5 h [22]: 300 µg/mL
- concentration at 1 h [23]: 0.912 µg/mL
- concentration at 1.5 h [24]: 1010 µg/mL
- concentration at 0.5 h [25]: 586 µg/mL
- concentration at 0.25 h [26]: 2.81 µg/mL
- concentration at 0.5 h [27]: 2.83 µg/mL
- concentration at 0.5 h [28]: 1.5 µg/mL
- concentration at 1 h [29]: 288 µg/mL
- concentration at 1 h [30]: 1.93 µg/mL
- concentration at 3 h [31]: 1790 ng/g
- concentration at 1 h [32]: 1.14 µg/mL
- concentration at 0.5 h [33]: 5.28 µg/mL
